Test results published in publication PMC9126795 (eBioMedicine, 2022).
Like-named read-outs stand apart in the source and are kept apart here.

Legend:
[1] = tested on: patients with HCV and HBV liver cirrhosis; test: Serum fibrosis markers; type: in vivo, human; conditions: before vs 12 weeks after PRI-724 administration
In short: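 As an exploratory endpoint, serum hyaluronic acid and type IV collagen type S were measured before and 12 weeks after a course of 280 mg/m² test compound (4 h IV infusion, twice weekly, 12 weeks). Subjects were patients with HCV/HBV cirrhosis, and mean levels were compared.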

[2] = tested on: patients with HCV and HBV liver cirrhosis; test: Ishak; type: in vivo, human
In short: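 Liver biopsies were taken at screening (baseline) and within 2 weeks of the final dose of 280 mg/m²/4 h IV twice weekly for 12 weeks. Three independent pathologists scored slides blinded, using Knodell scoring and Ishak-modified HAI for necroinflammation and fibrosis stage. Thirteen of 15 patients were evaluable; one was excluded for poor sample quality and one discontinued.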

[3] = tested on: patients with HCV and HBV liver cirrhosis; test: Child-Pugh; type: in vivo, human; conditions: 12 weeks after PRI-724 administration
In short: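 Patients with HCV- or HBV-induced cirrhosis (Child–Pugh A or B) received the test compound at 280 mg/m² by 4 h IV infusion twice weekly for 12 weeks. Child–Pugh class and score were assessed at baseline and 12 weeks post-treatment. Fourteen patients were analysed, with one who discontinued excluded.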

[4] = tested on: patients with HCV and HBV liver cirrhosis; test: Liver stiffness measure; type: in vivo, human; conditions: 12 weeks
In short: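 Liver stiffness was measured by FibroScan at baseline and 12 weeks post-treatment in cirrhosis patients. Dosing was 280 mg/m² test compound by 4 h IV infusion twice weekly for 12 weeks. Thirteen patients were analysed, and the change relative to baseline was computed, including the ≥10% decrease subset among Child–Pugh B patients.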

[5] = tested on: murine models of liver fibrosis; conditions: due to hepatic stellate cell inactivation and macrophage migration; cited from earlier work
[6] = type: in vivo, human
In short: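 Cirrhosis patients (3 per dose level) received a single 4 h IV infusion on Day −7 before the first cycle. Cmax, Tmax, t1/2 and AUC were derived by non-compartmental analysis, with the last concentration extrapolated assuming constant elimination.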

[7] = tested on: patients with HCV and HBV liver cirrhosis; test: FIB-4 index, post-hoc analysis; type: in vivo, human; conditions: before and after administration
In short: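 This post-hoc analysis covered HCV/HBV cirrhosis patients given 280 mg/m² of the test compound by 4 h IV infusion twice weekly for 12 weeks. FIB-4 index was calculated before and after administration.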

[8] = 280mg/m^2/4 h, 12 weeks, 13 patients

## PRI-724
[1]
  Serum M2BPGi, mean level: lower relative to baseline levels but not statistically significant
  Serum hyaluronic acid, mean level: no difference in mean levels
  Serum procollagen III peptide, mean level: lower relative to baseline levels but not statistically significant
  Serum type IV collagen type S, mean level: no difference in mean levels
[2]; [8]
  Patients with change in Fibrosis score from baseline of 0: 6
  Patients with change in Fibrosis score from baseline of 1: 3
  Patients with change in Fibrosis score from baseline of 2: 1
  Patients with change in Fibrosis score from baseline of -1: 1
  Patients with change in Fibrosis score from baseline of -2: 2
  Patients with change in Necroinflammatory score from baseline of 0: 5
  Patients with change in Necroinflammatory score from baseline of 1: 2
  Patients with change in Necroinflammatory score from baseline of 2: 2
  Patients with change in Necroinflammatory score from baseline of -1: 2
  Patients with change in Necroinflammatory score from baseline of -2: 2
[2]; after 12-week PRI-724 administration
  Mean activity score: No change was observed
[3]
  Change of CP class in the seven patients with CP class B at baseline: two improved to class A, four remained unchanged, and one worsened
[4]
  Patients with CP class B whose LSM decreased by ≥10% relative to baseline: four of six patients
[5]
  Anti-fibrotic effect: exhibits anti-fibrotic effects
[6]; 140 mg/m^2/4h, Max
  PRI-724 AUC 0-24h: 4660 ng·h/mL
  PRI-724 Cmax: 1520 ng/mL
  PRI-724 Tmax: 4 h
[6]; 140 mg/m^2/4h, Mean
  PRI-724 AUC 0-24h: 3740 ng·h/mL
  PRI-724 Cmax: 1150 ng/mL
[6]; 140 mg/m^2/4h, Median
  PRI-724 AUC 0-24h: 3770 ng·h/mL
  PRI-724 Cmax: 1030 ng/mL
[6]; 140 mg/m^2/4h, Min
  PRI-724 AUC 0-24h: 2790 ng·h/mL
  PRI-724 Cmax: 888 ng/mL
  PRI-724 Tmax: 1 h
[6]; 280 mg/m^2/4h, Max
  PRI-724 AUC 0-24h: 7500 ng·h/mL
  PRI-724 Cmax: 2590 ng/mL
  PRI-724 Tmax: 4 h
[6]; 280 mg/m^2/4h, Mean
  PRI-724 AUC 0-24h: 5700 ng·h/mL
  PRI-724 Cmax: 1710 ng/mL
[6]; 280 mg/m^2/4h, Median
  PRI-724 AUC 0-24h: 5960 ng·h/mL
  PRI-724 Cmax: 1780 ng/mL
[6]; 280 mg/m^2/4h, Min
  PRI-724 AUC 0-24h: 2650 ng·h/mL
  PRI-724 Cmax: 757 ng/mL
  PRI-724 Tmax: 1 h
[6]; 380 mg/m^2/4h, Max
  PRI-724 AUC 0-24h: 16000 ng·h/mL
  PRI-724 Cmax: 4730 ng/mL
  PRI-724 Tmax: 4 h
[6]; 380 mg/m^2/4h, Mean
  PRI-724 AUC 0-24h: 11800 ng·h/mL
  PRI-724 Cmax: 3530 ng/mL
[6]; 380 mg/m^2/4h, Median
  PRI-724 AUC 0-24h: 11900 ng·h/mL
  PRI-724 Cmax: 3540 ng/mL
[6]; 380 mg/m^2/4h, Min
  PRI-724 AUC 0-24h: 7940 ng·h/mL
  PRI-724 Cmax: 2590 ng/mL
  PRI-724 Tmax: 1 h
[7]
  FIB-4 index: statistically significant decrease
